Read-outs that look alike come from different tables or passages of the source.
How the values were obtained:
[1] = at 10 min, 25 mg/kg; ref 39 (Gooyit et al.); cited from earlier work
[2] = assay type: in vivo, C57Bl/6J mice; conditions: for FruArg concentration in plasma: mice, i.p. 2.5 μL/g BW of 40 mM FruArg
Outline: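 In male C57Bl/6J mice (8 weeks; i.p. 40 mM; n = 3 per time), terminal heparinized blood was taken by cardiac puncture at 15, 30, 60 and 180 min. Plasma was stored at −80 °C. Samples (25 μL plasma plus L-lysine-d8 internal standard) went through phospholipid-removal SPE, then C18 UPLC–MS/MS MRM. Quantitation used a plasma-matrix calibration with 1/x2 weighting. PK parameters came from a fit of the concentration–time curve.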

[3] = tested on: mouse BV-2 microglial cells; conditions: cited from earlier work
[4] = assay type: in vivo, C57Bl/6J mice; conditions: mice, i.p. 40 mM, 2.5 μL/g BW, 15 min; cerebellum, cortex, striatum, hippocampus
Outline: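 Male C57Bl/6J mice, 8 weeks old, n = 3, given 40 mM test compound i.p. Brains were saline-perfused, dissected into regions, flash-frozen and stored at −80 °C. Tissue was homogenized in 3 vol water, then centrifuged 20 min at 4 °C. Supernatant (50 μL) was spiked with L-lysine-d8 internal standard and cleaned by phospholipid-removal SPE. Read-out: C18 UPLC–ESI–MS/MS (MRM), expressed as pmol/mg tissue, mean ± SE.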

[5] = Stability of the FruArg stock solution; assay type: physicochemical; conditions: 200 mM hydroacetate salt in double-distilled water, at 4 °C
[6] = tested on: lipopolysaccharide-induced mouse BV-2 microglial cells; conditions: lipopolysaccharide-induced BV-2 cells, concentration-dependent; cited from earlier work
[7] = mice plasma, i.p. 40 mM, 2.5 μL/g BW

| SMILES | concentration in the brain tissue [1] [pmol/mg] | clearance (Cl) [2, 7] | elimination rate (k) [2, 7] | half-life (t1/2) [2, 7] [min] | volume distribution (VD) [2, 7] | AUC0→∞ ([2]; mice plasma, i.p. 40 mM, 2.5 μL/g BW, extrapolated to infinity) [µM·min] | clearance (Cl) ([2]; mice plasma, i.p. 40 mM, 2.5 μL/g BW, unit as in Table 2) | FruArg concentration in plasma ([2]; 15 min, average n = 3 ± SE) [µM] | FruArg concentration in plasma ([2]; 30 min, average n = 3 ± SE) [µM] | FruArg concentration in plasma ([2]; 60 min, average n = 3 ± SE) [µM] | FruArg concentration in plasma ([2]; 180 min, plasma LOQ 1 μM) | cell viability [3] | FruArg concentration in brain tissue, all four subregions [4] | stability of stock solution [5] | nitric oxide (NO) production [6] |
| --- | --- | --- | --- | --- | --- | --- | --- | --- | --- | --- | --- | --- | --- | --- | --- |
| O=S(=O)(CC1CS1)c1ccc(Oc2ccccc2)cc1 (stereo not drawn) [SB-3CT] | 5.0 ± 0.8 | – | – | – | – | – | – | – | – | – | – | – | – | – | – |
| N=C(N)NCCC[C@H](NCC(=O)[C@@H](O)[C@H](O)[C@H](O)CO)C(=O)O [FruArg, N-α-(1-deoxy-D-fructos-1-yl)-L-arginine] | – | 1.8 × 10^–4 L·min | 6.91 × 10^–2 min^–1 | 10.03 | 2.63 × 10^–3 L | 4930 | 1.8 × 10^–4 L·min^–1 | 111 ± 3 | 33 ± 9 | 5 ± 2 | below the LOQ | without affecting the cell viability | 4–7 pmol/mg tissue | at least 6 months | suppressing nitric oxide (NO) production |
